Compound activity (PubChem BioAssay)
Sampled rows, rich in hits. Any-hit rate of the full collection: about 2.9%.
DENV2 CPE rescue – inhibitors of DENV2 cytopathic effect, primary screen, cell-based, plate reader, single concentration. 350,000 tested, 1.7% active. DENV2-infected cells, cytopathic effect rescue. CPE inhibition, % at 9.99 µM; in the data active = CPE inhibition above about 20%, passing the limit was not always enough; inconclusive = no clear call, values can overlap the other calls; tested in BHK-21 cells;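 also: 0% = median of neutral control wells and 100% = median of positive control wells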
E-selectin induc – E-selectin induction in HUVECs, primary screen, imaging, HUVEC, immunofluorescence imaging, single point | P16581 | normalized: neutral wells 0, TNF-alpha wells 100 | activation, % at 7.58 µM | 260,000 tested, 0.37% active;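 active = mean E-selectin-positive cell signal at least 10% of the positive control, reached in at least 60% of replicates, without over 20% cell loss; inconclusive = no rule given, readout overlaps actives, possibly toxicity-flagged; inactive = the rest, including those meeting only one limit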
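Test system – human umbilical vein endothelial cells (HUVEC), E-selectin induction · Input – 3,000 HUVEC seeded per well · Buffer or medium – EGM-2, gelatin · Compound dosing – single-point compound dose · Detection – immunofluorescence imaging · Measure – percent E-selectin-positive cells · Controls – TNF-alpha high, DMSO low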
SIRT5 inh – SIRT5 desuccinylase inhibitors, primary screen, biochemical, fluorescence imaging, single point, set 5; NAD-dependent protein deacylase sirtuin-5, mitochondrial (Homo sapiens), Q9NXA8; Purified SirT5, succinyl-peptide AMC, trypsin-coupled fluorescence; inhibition, % at 15 µM; 330,000 tested, 1.1% active; AID 652115, 2013; in the data active = inhibition above about 15%; inconclusive = no clear call, values can overlap the other calls
An asterisk follows results filed as active.

Results for C[C@@H]1CCCCO[C@H](CN(C)C(=O)NC2CCCCC2)[C@H](C)CN([C@@H](C)CO)C(=O)c2cc(NS(=O)(=O)c3ccc(F)cc3)ccc2O1 ?
DENV2 CPE rescue: 51*; SIRT5 inh: 9

What do the screens show for `C[C@H](CO)N1C[C@H](C)[C@@H](CN(C)C(=O)Nc2ccccc2)OCc2cnnn2CCCC1=O`?
DENV2 CPE rescue: 4; E-selectin induc: 0; SIRT5 inh: -1

What do the screens show for `Cc1cc(C)c2[nH]c(C(=O)Nc3ccc4c(c3)OCO4)cc2c1`?
DENV2 CPE rescue: 24*; SIRT5 inh: 0

How did C[C@H](CO)N1C[C@H](C)[C@H](CN(C)Cc2cccc(C(=O)O)c2)OCc2ccccc2-c2c(n(C)c3ccccc23)C1=O do in these assays?
DENV2 CPE rescue: 11; E-selectin induc: -1; SIRT5 inh: -3

What do the screens show for `CO[C@H]1CN(C)C(=O)c2ccc(NC(=O)NC(C)C)cc2OC[C@@H](C)N(S(C)(=O)=O)C[C@@H]1C`?
DENV2 CPE rescue: 43*; E-selectin induc: 0; SIRT5 inh: -9

Results for Cc1noc(C)c1S(=O)(=O)N(C)C[C@H]1OCCCC[C@H](C)Oc2ccc(NC(=O)Nc3ccc(F)cc3)cc2C(=O)N([C@@H](C)CO)C[C@@H]1C ?
DENV2 CPE rescue: 73*; E-selectin induc: 0; SIRT5 inh: 0

What do the screens show for `COc1ccc(-c2nnc(SCC(=O)NCC3CCCO3)n2C)cc1` (stereo not drawn)?
DENV2 CPE rescue: 8; SIRT5 inh: -4

What do the screens show for `C[C@@H]1CN([C@H](C)CO)C(=O)c2cccc(NC(=O)C3CCCCC3)c2O[C@H]1CN(C)C(=O)NC1CCCCC1`?
DENV2 CPE rescue: -3; E-selectin induc: 0; SIRT5 inh: -5

What do the screens show for `CC(C)NC(=O)N(C)C[C@@H]1Oc2ccc(NC(=O)Nc3ccc(C(F)(F)F)cc3)cc2C(=O)N([C@@H](C)CO)C[C@@H]1C`?
DENV2 CPE rescue: 7; E-selectin induc: 0; SIRT5 inh: -5

How did CCOC(=O)C1CCCN(CC(O)COCc2ccccc2OC)C1 (stereo not drawn) do in these assays?
DENV2 CPE rescue: -3; SIRT5 inh: -2

Results for O=C(CSc1nc2ccccc2c(=O)n1Cc1ccco1)NCCN1C(=O)CSC1=O ?
E-selectin induc: 0; SIRT5 inh: -11

What do the screens show for `COC(=O)C1CN(C(=O)COc2ccc(C)c(C)c2)c2ccccc2O1` (stereo not drawn)?
DENV2 CPE rescue: -1; E-selectin induc: 0; SIRT5 inh: 0

Results for Cc1c(C)c2ccc(OCC(=O)N3CCC(C(=O)O)CC3)cc2oc1=O ?
DENV2 CPE rescue: -20; SIRT5 inh: -23

Results for CCOC(=O)[C@]12CCC=C1N(CCC1=CCCCC1)C(=O)[C@H](CC(=O)NCCc1ccccc1OC)C2 ?
DENV2 CPE rescue: 16; E-selectin induc: 180*; SIRT5 inh: 0

What do the screens show for `Cc1cc(NC(=O)CSc2nc3ccsc3c(=O)n2Cc2ccccn2)n[nH]1`?
DENV2 CPE rescue: 5; SIRT5 inh: -2

Results for O=S(=O)(c1ccc(F)cc1)N1CC[C@@H]2[C@@H](CO)Nc3ccc(C#Cc4cccc(F)c4)cc3[C@@H]21 ?
DENV2 CPE rescue: 24*; E-selectin induc: 0

Results for S=c1[nH]nc(Cc2cccs2)n1-c1ccccc1 ?
DENV2 CPE rescue: 4; SIRT5 inh: 2

How did CC1=C(C(=O)N(C)C)CC(CC(=O)NCCCN(C)C)C(=O)N1CCC1=CCCCC1 (stereo not drawn) do in these assays?
DENV2 CPE rescue: 9; SIRT5 inh: 5

Results for CC(C)NC(=O)N(C)C[C@H]1Oc2c(NC(=O)C3CC3)cccc2C(=O)N([C@H](C)CO)C[C@H]1C ?
DENV2 CPE rescue: 42*; E-selectin induc: -4; SIRT5 inh: 2

Results for COc1ccccc1NC(=O)COC(=O)/C=C/c1ccc2c(c1)OCO2 ?
DENV2 CPE rescue: 2; SIRT5 inh: 0

How did Cc1ccc(C(=O)/C=C/N(C)C)cn1 do in these assays?
DENV2 CPE rescue: 4; E-selectin induc: 0; SIRT5 inh: -8

Results for CC(=O)Nc1ccc(NC(=O)C2CCCN(S(=O)(=O)c3ccc(-n4cnnn4)cc3)C2)cc1 (stereo not drawn) ?
DENV2 CPE rescue: 10; SIRT5 inh: 1

What do the screens show for `CN(C(=O)COC(=O)c1cc2ccccc2oc1=O)C1CCCCC1`?
DENV2 CPE rescue: 4; SIRT5 inh: -5

How did COCC(=O)N1C[C@@H](C)[C@@H](OC)CN(C)C(=O)c2cc(NC(=O)C3CCC3)ccc2OC[C@@H]1C do in these assays?
E-selectin induc: 0

Results for CCN(C(=O)COC(=O)c1cc2c(s1)CCCCC2)C1CCS(=O)(=O)C1 (stereo not drawn) ?
DENV2 CPE rescue: 60*; E-selectin induc: 0; SIRT5 inh: -3
